Assay results from ChEMBL document CHEMBL1145132, “N-hydroxy-3-phenyl-2-propenamides as novel inhibitors of human histone deacetylase with in vivo antitumor activity: discovery of (2E)-N-hydroxy-3-[4-[[(2-hydroxyethyl)[2-(1H-indol-3-yl)ethyl]amino]methyl]phenyl]-2-propenamide (NVP-LAQ824)” (J Med Chem, 2003).
“And” between values parts separate entries of the source, which are not always exact repeats. Identical values can stand only once.

How the values were obtained:
NCI-H1299 = experiment: Inhibitory activity against H1299 human lung carcinoma cell growth; type: functional, cell-based
HCT-116 = experiment: Inhibitory activity against HCT116 human colon cell growth; type: functional, cell-based
Mus musculus [1] = experiment: Compound was tested for efficacy in athymic mice bearing HCT116 subcutaneous tumor xenografts at a dose of 100 mg/kg and change in the body weight of the mouse was evaluated; type: functional
Outline: (§1)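 Female outbred athymic nu/nu mice, ≈10⁶ HCT116 cells injected sc in right axillary region under anesthesia; treatment began when tumors ≈100 mm³ (day 13 post-implant), groups of eight balanced on tumor volume. Compound given iv as lactate salt in 10% DMSO/D5W, qd 5×/week for 15 doses. Individual body weights recorded once weekly; % change from start reported.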

Mus musculus [2] = experiment: Compound was tested in vivo for efficacy in athymic mice bearing HCT116 subcutaneous tumor xenografts at a dose of 100 mg/kg and change in the body weight of the mouse was evaluated; type: functional; conditions: route intravenous; outline: as §1
Mus musculus [3] = experiment: Compound was tested in vivo for efficacy in athymic mice bearing HCT116 subcutaneous tumor xenografts at a dose of 25 mg/kg and change in the body weight of the mouse was evaluated; type: functional
Mus musculus [4] = experiment: Compound was tested in vivo for efficacy in athymic mice bearing HCT116 subcutaneous tumor xenografts at a dose of 50 mg/kg and change in the body weight of the mouse was evaluated; type: functional; conditions: route intravenous; outline: as §1
Mus musculus [5] = experiment: Compound was tested in vivo for efficacy in A549 human lung carcinoma xenograft model at a dose of 10 mg/kg and change in the body weight of the mouse was evaluated; type: functional
Outline: (§2)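 Female outbred athymic nu/nu mice, ≈10⁷ A549 cells injected sc in right axillary region; treatment began ≈20 days post-implant at tumors ≈100 mm³, eight mice per group balanced on tumor volume. Dosing iv as lactate salt in 10% DMSO/D5W, qd 5×/week for 15 doses. Body weights recorded once weekly; % change reported.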

Mus musculus [6] = experiment: Compound was tested in vivo for efficacy in A549 human lung carcinoma xenograft model at a dose of 100 mg/kg and change in the body weight of the mouse was evaluated; type: functional; outline: as §2
Mus musculus [7] = experiment: Compound was tested in vivo for efficacy in A549 human lung carcinoma xenograft model at a dose of 25 mg/kg and change in the body weight of the mouse was evaluated; type: functional; outline: as §2
Mus musculus [8] = experiment: Compound was tested in vivo for efficacy in A549 human lung carcinoma xenograft model at a dose of 50 mg/kg and change in the body weight of the mouse was evaluated; type: functional; outline: as §2
Mus musculus [9] = experiment: Compound was tested in vivo for efficacy in athymic mice bearing HCT116 subcutaneous tumor xenografts at a dose of 10 mg/kg and change in the body weight of the mouse was evaluated; type: functional; conditions: route intravenous; outline: as §1
Mus musculus [10] = experiment: Ratio of the change in tumor volume of treated animals to the change in tumor volume of control animals at a dose of 50 mg/kg (A549 human lung carcinoma xenograft study); type: functional
Outline: (§3)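 A549 sc xenografts (≈10⁷ cells) in female athymic nude mice, eight per group, dosed from ≈100 mm³ tumors (day 20) iv as lactate salt in 10% DMSO/D5W qd 5×/week for 15 doses. Weekly tumor measurement; % T/C = treated over vehicle-control change in tumor volume; one-tailed Student's t-test.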

Mus musculus [11] = experiment: Compound was tested for maximum tolerated dose (MTD) that resulted in no deaths when administered intravenously for five days; type: functional
Outline: (§4)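 Athymic mice, four per group, dosed iv once daily for five consecutive days, up to a maximum of 200 mg/kg/day. Compound given as the lactate salt in 10% DMSO in 5% dextrose/water (final DMSO 10%). MTD taken as the highest dose that caused no deaths.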

Mus musculus [12] = experiment: Ratio of the change in tumor volume of treated animals to the change in tumor volume of control animals at a dose of 10 mg/kg; type: functional
Outline: (§5)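 HCT116 sc xenografts (≈10⁶ cells) in female athymic nude mice, eight per group, treated from ≈100 mm³ tumors with iv lactate salt in 10% DMSO/D5W qd 5×/week for 10 or 15 doses. Tumors measured weekly; % T/C = change in treated tumor volume over change in vehicle-control tumor volume; one-tailed Student's t-test.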

Mus musculus [13] = experiment: Ratio of the change in tumor volume of treated animals to the change in tumor volume of control animals at a dose of 10 mg/kg (A549 human lung carcinoma xenograft study); type: functional; outline: as §3
Mus musculus [14] = experiment: Ratio of the change in tumor volume of treated animals to the change in tumor volume of control animals at a dose of 100 mg/kg; type: functional; conditions: 100 mg/kg; outline: as §5
Mus musculus [15] = experiment: Ratio of the change in tumor volume of treated animals to the change in tumor volume of control animals at a dose of 100 mg/kg (A549 human lung carcinoma xenograft study); type: functional; outline: as §3
Mus musculus [16] = experiment: Ratio of the change in tumor volume of treated animals to the change in tumor volume of control animals at a dose of 25 mg/kg; type: functional; outline: as §5
Mus musculus [17] = experiment: Ratio of the change in tumor volume of treated animals to the change in tumor volume of control animals at a dose of 25 mg/kg (A549 human lung carcinoma xenograft study); type: functional; outline: as §3
Mus musculus [18] = experiment: Ratio of the change in tumor volume of treated animals to the change in tumor volume of control animals at a dose of 50 mg/kg; type: functional; outline: as §5
Histone deacetylase = experiment: Inhibitory activity against histone deacetylase (HDAC) enzyme obtained from H1299 human lung carcinoma cell lysates
Mus musculus [19] = experiment: Compound was tested in vivo for efficacy in athymic mice bearing HCT116 subcutaneous tumor xenografts at a dose of 40 mg/kg and change in the body weight of the mouse was evaluated; type: functional; outline: as §1
Mus musculus [20] = experiment: Compound was tested in vivo for maximum tolerated dose (MTD) that resulted in no deaths when administered intravenously for five days; type: functional; outline: as §4
Mus musculus [21] = experiment: Ratio of the change in tumor volume of treated animals to the change in tumor volume of control animals at a dose of 40 mg/kg; type: functional; outline: as §5

**Q.** With `O=C(/C=C/c1ccc(CN(CCO)CCc2c[nH]c3ccccc23)cc1)NO` [DACINOSTAT] as the compound, how does the IC50 (NCI-H1299) read?
**A.** The IC50 was 150 nM.

**Q.** And the IC50 (HCT-116)?
**A.** The IC50 was 10 nM.

**Q.** What about the Body weight change (Mus musculus [1]) of the same compound?
**A.** Its Body weight change is -0.9%.

**Q.** And the Body weight change (Mus musculus [2])?
**A.** The Body weight change was 1.4%.

**Q.** And the Body weight change (Mus musculus [3])?
**A.** Its Body weight change is 0%.

**Q.** What about the Body weight change (Mus musculus [4]) of the same compound?
**A.** The Body weight change was 2.3%.

**Q.** And the Body weight change (Mus musculus [5])?
**A.** The Body weight change was 1.3%.

**Q.** What about the Body weight change (Mus musculus [6]) of the same compound?
**A.** The Body weight change was 0.4%.

**Q.** And the Body weight change (Mus musculus [7])?
**A.** Its Body weight change is -0.9%.

**Q.** And the Body weight change (Mus musculus [8])?
**A.** The Body weight change was -0.4%.

**Q.** And the Body weight change (Mus musculus [9])?
**A.** The Body weight change was 2.7%.

**Q.** What about the T/C (Mus musculus [10]) of the same compound?
**A.** Its T/C is 15%.

**Q.** And the MTD (Mus musculus [11])?
**A.** Its MTD is over 200 mg/kg.

**Q.** And the T/C (Mus musculus [12])?
**A.** Its T/C is 55%.

**Q.** What about the T/C (Mus musculus [13]) of the same compound?
**A.** The T/C was 32%.

**Q.** What about the T/C (Mus musculus [14]) of the same compound?
**A.** Its T/C is 12% and 20%.

**Q.** What about the T/C (Mus musculus [15]) of the same compound?
**A.** Its T/C is 7%.

**Q.** What about the T/C (Mus musculus [16]) of the same compound?
**A.** Its T/C is 38%.

**Q.** And the T/C (Mus musculus [17])?
**A.** Its T/C is 20%.

**Q.** And the T/C (Mus musculus [18])?
**A.** The T/C was 27%.

**Q.** Which results are given for `O=C(/C=C/c1ccc(CN(CCc2c[nH]c3ccccc23)C2CCOCC2)cc1)NO`?
**A.** IC50 (NCI-H1299): 40 nM; IC50 (HCT-116): 6 nM; IC50 (Histone deacetylase): 10 nM; Body weight change (Mus musculus [19]): 0.1%; MTD (Mus musculus [20]): 40 mg/kg; T/C (Mus musculus [21]): 32%
